ChEMBL document CHEMBL2424622, “Development of amino-pyrimidine inhibitors of c-Jun N-terminal kinase (JNK): kinase profiling guided optimization of a 1,2,3-benzotriazole lead” (Bioorg Med Chem Lett, 2013)

What was measured:
[1] = biological target: Receptor tyrosine-protein kinase erbB-2 (Homo sapiens) (UniProt P04626); assay: Competitive binding affinity to ERBB2 (unknown origin) at 10 uM in presence of ATP relative to control
How it was run: (§1)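 In vitro ATP-site competition binding assay, part of profiling against a diverse panel of 128 kinases. Each compound was tested at a single concentration of 10 µM. Kinome selectivity was summarized as S15 selectivity scores.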

[2] = biological target: Tyrosine-protein kinase Fyn (Homo sapiens) (UniProt P06241); assay: Competitive binding affinity to FYN (unknown origin) at 10 uM in presence of ATP relative to control; how it was run: as §1
Tyrosine-protein kinase Fyn (Homo sapiens), sequence (P06241 2-537 limits assumed): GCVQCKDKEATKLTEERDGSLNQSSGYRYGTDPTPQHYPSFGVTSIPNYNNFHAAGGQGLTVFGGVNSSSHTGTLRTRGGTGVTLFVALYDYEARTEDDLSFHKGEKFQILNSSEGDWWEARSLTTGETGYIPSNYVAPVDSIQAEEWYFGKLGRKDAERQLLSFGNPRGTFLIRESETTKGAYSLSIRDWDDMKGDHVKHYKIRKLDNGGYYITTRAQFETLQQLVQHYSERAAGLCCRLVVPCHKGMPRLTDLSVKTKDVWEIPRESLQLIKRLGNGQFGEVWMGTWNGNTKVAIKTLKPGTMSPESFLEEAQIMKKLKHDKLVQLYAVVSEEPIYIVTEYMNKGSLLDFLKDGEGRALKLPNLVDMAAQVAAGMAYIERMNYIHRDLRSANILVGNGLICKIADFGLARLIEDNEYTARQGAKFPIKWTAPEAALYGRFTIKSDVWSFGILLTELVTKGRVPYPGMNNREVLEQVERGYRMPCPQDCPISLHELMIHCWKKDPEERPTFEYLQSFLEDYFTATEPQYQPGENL

[3] = biological target: Mitogen-activated protein kinase 9 (Homo sapiens, UniProt P45984)
Mitogen-activated protein kinase 9, sequence (P45984 whole entry): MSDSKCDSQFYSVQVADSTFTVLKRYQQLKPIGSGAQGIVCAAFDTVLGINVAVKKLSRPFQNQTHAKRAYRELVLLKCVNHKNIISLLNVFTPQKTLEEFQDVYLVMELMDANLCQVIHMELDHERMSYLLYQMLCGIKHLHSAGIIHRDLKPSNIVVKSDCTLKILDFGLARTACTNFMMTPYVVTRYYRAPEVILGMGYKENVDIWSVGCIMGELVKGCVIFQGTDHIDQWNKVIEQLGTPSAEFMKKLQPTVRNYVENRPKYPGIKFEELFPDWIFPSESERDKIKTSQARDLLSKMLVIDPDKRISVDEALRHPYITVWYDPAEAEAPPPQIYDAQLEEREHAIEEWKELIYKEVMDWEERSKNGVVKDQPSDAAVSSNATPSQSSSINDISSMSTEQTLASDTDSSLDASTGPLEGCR

[4] = biological target: Calcium/calmodulin-dependent protein kinase type II subunit beta (Homo sapiens) (UniProt Q13554); assay: Competitive binding affinity to CAMK2B (unknown origin) at 10 uM in presence of ATP relative to control
Calcium/calmodulin-dependent protein kinase type II subunit beta (Homo sapiens), sequence (Q13554 whole entry): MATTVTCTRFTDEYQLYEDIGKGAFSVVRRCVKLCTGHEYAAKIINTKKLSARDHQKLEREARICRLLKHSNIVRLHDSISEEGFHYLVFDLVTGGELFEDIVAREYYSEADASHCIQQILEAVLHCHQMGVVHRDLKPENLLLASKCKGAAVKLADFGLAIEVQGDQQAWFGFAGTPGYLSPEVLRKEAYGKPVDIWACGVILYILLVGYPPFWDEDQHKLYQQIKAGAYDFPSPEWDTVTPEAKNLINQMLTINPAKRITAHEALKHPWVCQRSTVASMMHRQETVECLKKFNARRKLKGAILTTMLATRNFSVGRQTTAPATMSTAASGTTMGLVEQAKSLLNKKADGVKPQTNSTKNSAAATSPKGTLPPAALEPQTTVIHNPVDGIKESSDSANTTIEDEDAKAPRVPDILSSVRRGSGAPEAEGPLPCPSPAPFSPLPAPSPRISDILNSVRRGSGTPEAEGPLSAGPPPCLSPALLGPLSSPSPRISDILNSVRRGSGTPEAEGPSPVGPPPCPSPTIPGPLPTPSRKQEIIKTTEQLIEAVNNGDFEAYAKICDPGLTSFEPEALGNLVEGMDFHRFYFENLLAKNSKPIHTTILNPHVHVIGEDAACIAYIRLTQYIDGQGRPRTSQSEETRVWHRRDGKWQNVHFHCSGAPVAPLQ

[5] = biological target: Tyrosine-protein kinase BTK (Homo sapiens) (UniProt Q06187); assay: Competitive binding affinity to BTK (unknown origin) at 10 uM in presence of ATP relative to control
Tyrosine-protein kinase BTK (Homo sapiens), sequence (Q06187 whole entry): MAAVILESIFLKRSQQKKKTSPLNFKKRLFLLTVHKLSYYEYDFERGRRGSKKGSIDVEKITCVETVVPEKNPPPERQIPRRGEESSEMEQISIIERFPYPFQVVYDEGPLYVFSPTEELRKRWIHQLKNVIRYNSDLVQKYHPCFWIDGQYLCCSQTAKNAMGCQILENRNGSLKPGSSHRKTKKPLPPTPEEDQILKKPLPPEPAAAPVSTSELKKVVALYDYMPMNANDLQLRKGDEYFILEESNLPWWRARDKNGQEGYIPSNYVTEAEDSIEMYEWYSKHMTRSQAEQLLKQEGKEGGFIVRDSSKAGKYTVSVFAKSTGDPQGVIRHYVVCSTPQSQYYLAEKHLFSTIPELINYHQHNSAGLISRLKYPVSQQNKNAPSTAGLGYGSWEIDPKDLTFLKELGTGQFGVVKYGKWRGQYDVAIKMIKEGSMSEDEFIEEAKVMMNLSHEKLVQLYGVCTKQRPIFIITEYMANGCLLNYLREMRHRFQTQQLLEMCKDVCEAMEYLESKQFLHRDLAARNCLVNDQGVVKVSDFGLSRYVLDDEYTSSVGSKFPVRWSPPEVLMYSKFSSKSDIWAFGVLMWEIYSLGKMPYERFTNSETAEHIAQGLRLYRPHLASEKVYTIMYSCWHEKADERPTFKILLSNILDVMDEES

[6] = biological target: T1, Aurora kinase C (Homo sapiens) (UniProt Q9UQB9); assay: Competitive binding affinity to AURKC (unknown origin) at 10 uM in presence of ATP relative to control
T1 sequence (whole entry): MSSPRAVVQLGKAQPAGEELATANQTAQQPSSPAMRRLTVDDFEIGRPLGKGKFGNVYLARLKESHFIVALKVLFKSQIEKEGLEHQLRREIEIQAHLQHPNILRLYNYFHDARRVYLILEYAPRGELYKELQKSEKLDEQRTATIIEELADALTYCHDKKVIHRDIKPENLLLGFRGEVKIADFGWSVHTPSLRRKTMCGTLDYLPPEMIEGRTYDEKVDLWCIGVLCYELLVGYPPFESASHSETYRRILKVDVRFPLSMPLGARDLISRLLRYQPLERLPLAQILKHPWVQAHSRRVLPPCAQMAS

[7] = biological target: Serine/threonine-protein kinase PAK 4 (Homo sapiens) (UniProt O96013); assay: Competitive binding affinity to PAK4 (unknown origin) at 10 uM in presence of ATP relative to control
Serine/threonine-protein kinase PAK 4 (Homo sapiens), sequence (O96013 whole entry, looked up): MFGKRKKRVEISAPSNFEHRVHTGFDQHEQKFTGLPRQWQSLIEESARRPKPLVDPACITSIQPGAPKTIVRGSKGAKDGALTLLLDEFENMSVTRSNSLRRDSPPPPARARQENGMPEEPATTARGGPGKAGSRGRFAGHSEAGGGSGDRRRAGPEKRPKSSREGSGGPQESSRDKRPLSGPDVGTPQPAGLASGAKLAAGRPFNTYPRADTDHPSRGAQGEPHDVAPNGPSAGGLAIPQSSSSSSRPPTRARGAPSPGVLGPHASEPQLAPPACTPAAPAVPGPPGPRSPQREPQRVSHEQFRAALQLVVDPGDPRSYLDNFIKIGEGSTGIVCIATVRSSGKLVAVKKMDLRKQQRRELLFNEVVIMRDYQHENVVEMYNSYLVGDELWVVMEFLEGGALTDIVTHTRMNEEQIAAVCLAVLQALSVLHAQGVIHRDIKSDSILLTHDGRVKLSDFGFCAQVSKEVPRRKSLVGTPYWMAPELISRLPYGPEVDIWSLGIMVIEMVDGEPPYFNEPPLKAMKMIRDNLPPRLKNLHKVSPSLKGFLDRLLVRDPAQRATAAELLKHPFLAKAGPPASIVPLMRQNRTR
How it was run: (§2)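 In vitro ATP-site competition binding assay across a diverse panel of 128 kinases, with compound tested at a single concentration. Kinase selectivity scores (S15) were calculated from the panel profiles.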

[8] = biological target: Serine/threonine-protein kinase Nek6 (Homo sapiens) (UniProt Q9HC98); assay: Competitive binding affinity to NEK6 (unknown origin) at 10 uM in presence of ATP relative to control; how it was run: as §2
Serine/threonine-protein kinase Nek6 (Homo sapiens), sequence (Q9HC98 whole entry): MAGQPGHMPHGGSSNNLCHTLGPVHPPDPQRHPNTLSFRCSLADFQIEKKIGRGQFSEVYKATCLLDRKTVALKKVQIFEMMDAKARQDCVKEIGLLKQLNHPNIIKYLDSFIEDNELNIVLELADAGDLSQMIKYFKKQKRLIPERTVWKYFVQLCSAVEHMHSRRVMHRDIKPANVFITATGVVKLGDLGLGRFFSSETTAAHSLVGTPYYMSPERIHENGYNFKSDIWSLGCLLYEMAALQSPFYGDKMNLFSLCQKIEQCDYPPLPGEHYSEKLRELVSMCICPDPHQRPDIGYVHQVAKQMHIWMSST

[9] = biological target: Mitogen-activated protein kinase 1 (Homo sapiens, UniProt P28482); assay: Competitive binding affinity to ERK2 (unknown origin) at 10 uM in presence of ATP relative to control; how it was run: as §1
Mitogen-activated protein kinase 1, sequence (P28482 whole entry): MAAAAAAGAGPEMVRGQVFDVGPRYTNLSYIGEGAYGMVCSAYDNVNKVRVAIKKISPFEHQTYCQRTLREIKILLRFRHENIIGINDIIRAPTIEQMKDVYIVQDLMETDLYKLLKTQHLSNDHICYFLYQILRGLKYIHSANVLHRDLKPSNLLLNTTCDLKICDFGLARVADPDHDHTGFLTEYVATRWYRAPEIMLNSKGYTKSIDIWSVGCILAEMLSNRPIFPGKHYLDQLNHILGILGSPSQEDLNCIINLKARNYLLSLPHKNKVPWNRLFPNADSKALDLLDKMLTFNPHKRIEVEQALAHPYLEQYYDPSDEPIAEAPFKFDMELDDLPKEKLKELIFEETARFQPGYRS

[10] = biological target: c-Jun N-terminal kinase, JNK (Homo sapiens, UniProt P45983+P53779+P45984); assay: Inhibition of JNK in human SW1353 cells assessed as inhibition of TNFalpha-induced c-Jun phosphorylation incubated for 30 mins prior to TNFalpha induction measured after 20 mins; assay type: cell-based
How it was run: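 SW1353 cells were stimulated with TNFa, and the read-out was inhibition of phosphorylation of the downstream substrate c-Jun. Values are the mean of at least three experiments.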

[11] = biological target: T2, Cyclin-G-associated kinase (Homo sapiens) (UniProt O14976); assay: Competitive binding affinity to GAK (unknown origin) at 10 uM in presence of ATP relative to control; how it was run: as §1
T2 sequence (whole entry): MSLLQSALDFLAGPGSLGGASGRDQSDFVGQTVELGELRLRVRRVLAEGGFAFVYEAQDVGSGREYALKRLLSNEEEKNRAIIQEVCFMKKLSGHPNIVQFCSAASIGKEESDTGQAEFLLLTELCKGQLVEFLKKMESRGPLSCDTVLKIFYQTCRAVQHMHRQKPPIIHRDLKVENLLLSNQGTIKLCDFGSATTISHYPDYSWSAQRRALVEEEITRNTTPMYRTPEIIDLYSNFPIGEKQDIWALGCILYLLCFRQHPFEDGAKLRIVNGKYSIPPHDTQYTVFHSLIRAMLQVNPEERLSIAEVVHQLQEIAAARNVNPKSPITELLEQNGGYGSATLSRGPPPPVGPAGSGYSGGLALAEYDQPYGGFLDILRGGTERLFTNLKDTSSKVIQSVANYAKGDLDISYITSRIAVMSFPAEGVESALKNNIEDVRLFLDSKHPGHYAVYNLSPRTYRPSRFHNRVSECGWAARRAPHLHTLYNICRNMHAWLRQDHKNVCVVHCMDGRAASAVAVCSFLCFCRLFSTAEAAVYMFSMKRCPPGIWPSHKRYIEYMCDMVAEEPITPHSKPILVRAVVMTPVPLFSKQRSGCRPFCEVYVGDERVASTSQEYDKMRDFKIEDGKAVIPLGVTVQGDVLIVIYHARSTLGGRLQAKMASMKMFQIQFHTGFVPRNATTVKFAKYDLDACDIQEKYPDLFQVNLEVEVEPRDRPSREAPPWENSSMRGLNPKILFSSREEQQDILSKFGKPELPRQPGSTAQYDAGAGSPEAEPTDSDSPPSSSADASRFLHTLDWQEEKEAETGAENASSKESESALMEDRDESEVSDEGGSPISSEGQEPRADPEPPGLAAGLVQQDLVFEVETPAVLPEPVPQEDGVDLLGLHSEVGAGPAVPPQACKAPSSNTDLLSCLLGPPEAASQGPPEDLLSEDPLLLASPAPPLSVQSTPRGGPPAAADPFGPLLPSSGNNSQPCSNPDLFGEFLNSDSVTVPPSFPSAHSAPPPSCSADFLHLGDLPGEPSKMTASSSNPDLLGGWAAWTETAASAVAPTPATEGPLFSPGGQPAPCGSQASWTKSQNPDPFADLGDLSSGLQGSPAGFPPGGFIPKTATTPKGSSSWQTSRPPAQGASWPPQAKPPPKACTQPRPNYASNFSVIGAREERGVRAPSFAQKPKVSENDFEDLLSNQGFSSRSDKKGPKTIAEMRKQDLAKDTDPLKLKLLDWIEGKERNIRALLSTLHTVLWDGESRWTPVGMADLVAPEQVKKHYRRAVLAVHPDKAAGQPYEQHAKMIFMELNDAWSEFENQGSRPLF

Receptor tyrosine-protein kinase erbB-2 (Homo sapiens), sequence (P04626 whole entry): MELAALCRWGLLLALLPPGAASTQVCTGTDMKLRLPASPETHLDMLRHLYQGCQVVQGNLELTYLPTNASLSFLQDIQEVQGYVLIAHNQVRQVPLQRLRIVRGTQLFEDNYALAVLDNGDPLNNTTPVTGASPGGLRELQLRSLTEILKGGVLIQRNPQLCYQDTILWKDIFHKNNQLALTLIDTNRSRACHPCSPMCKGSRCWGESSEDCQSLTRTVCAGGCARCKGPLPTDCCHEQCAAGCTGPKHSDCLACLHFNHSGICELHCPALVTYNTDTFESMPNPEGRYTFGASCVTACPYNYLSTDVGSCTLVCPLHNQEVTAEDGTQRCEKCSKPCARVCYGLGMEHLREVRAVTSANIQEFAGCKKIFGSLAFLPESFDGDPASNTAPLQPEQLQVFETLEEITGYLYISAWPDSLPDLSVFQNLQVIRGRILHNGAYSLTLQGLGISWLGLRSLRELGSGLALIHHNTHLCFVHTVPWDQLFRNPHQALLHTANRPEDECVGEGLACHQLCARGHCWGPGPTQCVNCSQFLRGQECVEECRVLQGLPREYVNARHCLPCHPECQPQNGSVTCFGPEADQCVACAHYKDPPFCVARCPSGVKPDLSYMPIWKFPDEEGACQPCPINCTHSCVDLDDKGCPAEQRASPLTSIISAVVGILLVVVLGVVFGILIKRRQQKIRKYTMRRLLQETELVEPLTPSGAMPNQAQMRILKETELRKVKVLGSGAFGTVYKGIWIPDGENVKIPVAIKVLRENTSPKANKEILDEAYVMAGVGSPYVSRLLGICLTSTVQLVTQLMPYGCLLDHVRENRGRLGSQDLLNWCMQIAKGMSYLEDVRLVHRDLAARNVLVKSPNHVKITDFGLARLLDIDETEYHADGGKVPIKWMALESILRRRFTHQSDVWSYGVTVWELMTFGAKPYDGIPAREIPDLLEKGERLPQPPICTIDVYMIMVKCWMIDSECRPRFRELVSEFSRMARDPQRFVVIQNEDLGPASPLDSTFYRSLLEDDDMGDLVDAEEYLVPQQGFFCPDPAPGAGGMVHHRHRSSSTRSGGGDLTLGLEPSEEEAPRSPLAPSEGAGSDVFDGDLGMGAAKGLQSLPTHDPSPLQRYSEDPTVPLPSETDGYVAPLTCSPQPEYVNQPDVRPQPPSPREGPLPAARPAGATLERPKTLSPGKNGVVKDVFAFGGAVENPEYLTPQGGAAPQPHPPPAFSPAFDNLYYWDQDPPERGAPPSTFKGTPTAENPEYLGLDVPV

Compound | inhibition [1] [%] | inhibition [2] [%] | IC50 [3] [nM] | inhibition [4] [%] | inhibition [5] [%] | inhibition [6] [%] | inhibition [7] [%] | inhibition [8] [%] | inhibition [9] [%] | IC50 [10] [µM] | inhibition [11] [%]
O[C@H]1CC[C@H](Nc2nccc(-c3n[nH]c4ccccc34)n2)CC1 | < 50 | 77 | 650 | 88 | < 50 | 96 | 92 | 77 | 82 | 2.3 | 100
O=C([C@H]1CC[C@H](Nc2nccc(-n3nnc4ccccc43)n2)CC1)N1CCOCC1 | < 50 | 81 | 180 | < 50 | < 50 | < 50 | < 50 | 66 | 86 | 1.8 | 100
O[C@H]1CC[C@H](Nc2nccc(-n3ncc4ccccc43)n2)CC1 | < 50 | < 50 | 350 | 87 | < 50 | < 50 | < 50 | < 50 | < 50 | 2.7 | 100

More lines, in order of falling IC50 [3], values ahead:

inhibition [1] [%] | inhibition [2] [%] | IC50 [3] [nM] | inhibition [4] [%] | inhibition [5] [%] | inhibition [6] [%] | inhibition [7] [%] | inhibition [8] [%] | inhibition [9] [%] | IC50 [10] [µM] | inhibition [11] [%] | Compound
< 50 | < 50 | 360 | 80 | < 50 | < 50 | < 50 | < 50 | < 50 | 2 | 91 | O[C@H]1CC[C@H](Nc2nccc(-n3ccc4ccccc43)n2)CC1
< 50 | 80 | 170 | < 50 | < 50 | 97 | < 50 | < 50 | < 50 | 0.54 | 91 | N[C@H]1CC[C@H](Nc2nccc(-n3nnc4ccccc43)n2)CC1
< 50 | < 50 | 110 | 67 | < 50 | < 50 | < 50 | 73 | < 50 | 0.79 | 100 | O[C@H]1CC[C@H](Nc2nccc(-n3nnc4ccccc43)n2)CC1
 |  | 66 |  |  |  |  |  | > 85 | 1.1 |  | CS(=O)(=O)CCCOc1cccc2c1ccn2-c1ccnc(N[C@H]2CC[C@H](C(=O)N3CCC(O)CC3)CC2)n1
